Source: ChEMBL document CHEMBL3352259, “Benzimidazole--ibuprofen/mesalamine conjugates: potential candidates for multifactorial diseases” (Eur J Med Chem, 2015)

Assays:
Rattus norvegicus [1] = test: Antiinflammatory activity against carrageenan-induced ip dosed Wistar rat paw edema model assessed as inhibition of edema administered 30 mins prior to carrageenan challenge measured after 60 mins; type: functional
Method in brief: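 Wistar rats (150-200 g, either sex), 150 µmol/kg i.p. 30 min before subplantar carrageenan; vehicle control 0.5% SCMC. Paw volume read at 0, 30, 60, 120, 180 min. % oedema inhibition = 100 − [(treated paw volume/control paw volume) × 100].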

Rattus norvegicus [2] = test: Antioxidant activity in Wistar rat assessed as catalase level measured per mg of protein at 150 umol/kg, po administered for 3 days measured on day 4 (reference value: 22.14 +/- 1.19 umol); type: functional
Rattus norvegicus [3] = test: Antioxidant activity in Wistar rat assessed as thiobarbituric acid reactive substance level measured per mg of protein at 150 umol/kg, po administered for 3 days measured on day 4 (reference value: 3.72 +/- 00.23 nmol); type: functional
Rattus norvegicus [4] = test: Gastrointestinal toxicity in Wistar rat assessed as ulcer index at 150 umol/kg, po administered for 3 days measured on day 4 (reference value: 0.33 +/-0.20); type: organism-based; conditions: in vivo, 72 h
Rattus norvegicus [5] = test: Antioxidant activity in Wistar rat assessed as GSH level measured per 100 mg of protein at 150 umol/kg, po administered for 3 days measured on day 4 (reference value: 184.10 +/- 4.19 umol); type: functional
Mus musculus [6] = test: Immunomodulatory activity in albino mouse assessed as change in humoral antibody titre at 150 umol/kg, po for 7 days followed by sheep RBC challenge measured on day 14; type: functional
Method in brief: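 Albino mice, 6 per group, 150 µmol/kg p.o. for 7 days. On day 7, challenged i.p. with 0.1 mL sheep RBC suspension (about 1×10^8 cells per 0.1 mL, saline-washed). Retro-orbital blood taken on day 14, serum separated at 2500 rpm for 10 min, and antibody titre determined by microtitre haemagglutination. Mean ± SD.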

Mus musculus [7] = test: Immunomodulatory activity in albino mouse assessed as change in carbon clearance index at 150 umol/kg, po for 5 days followed by carbon ink challenge; type: functional
Method in brief: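 Albino mice (18-22 g), 6 per group, 150 µmol/kg p.o. daily for 5 days (control 0.5% SCMC, 0.3 mL). Carbon ink suspension (10 µL/g) given via tail vein 48 h later. Retro-orbital blood at 3 and 15 min, 25 µL into 2 mL 0.1% Na2CO3, OD read. K = (ln OD1 − ln OD2)/12. Mean ± SD.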

With `CC(C)Cc1ccc(C(C)c2nc3ccccc3[nH]2)cc1` (stereo not drawn) the “inhibition (INH)” value (Rattus norvegicus [1]) was 57.1%, the Activity (Rattus norvegicus [2]) was 18.26 µmol and the Activity (Rattus norvegicus [3]) was 5.9 nmol. The UI (Rattus norvegicus [4]) was 0.92, the Activity (Rattus norvegicus [5]) was 158.6 µmol and the Activity (Mus musculus [6]) was 57.6%. It also gave an Activity (Mus musculus [7]) of over 100%.

`CC(C)Cc1ccc(C(C)c2nc3ccc([N+](=O)[O-])cc3[nH]2)cc1` (stereo not drawn) was tested, and the “inhibition (INH)” value (Rattus norvegicus [1]) was 38%, the Activity (Mus musculus [6]) was 19.2% and the Activity (Mus musculus [7]) was 29.4%.

For `Cc1ccc2nc(C(C)c3ccc(CC(C)C)cc3)[nH]c2c1` (stereo not drawn), the “inhibition (INH)” value (Rattus norvegicus [1]) was 58%, the Activity (Mus musculus [6]) was 38.4% and the Activity (Mus musculus [7]) was 70.5%.

In the case of `COc1ccc2nc(C(C)c3ccc(CC(C)C)cc3)[nH]c2c1` (stereo not drawn), the “inhibition (INH)” value (Rattus norvegicus [1]) is reported as 64.7%, the Activity (Mus musculus [6]) is reported as 42.3% and the Activity (Mus musculus [7]) is reported as 52.9%.

For `CC(C)Cc1ccc(C(C)c2nc3ccc(C(=O)c4ccccc4)cc3[nH]2)cc1` (stereo not drawn), the “inhibition (INH)” value (Rattus norvegicus [1]) was 68.1%, the Activity (Rattus norvegicus [2]) was 14.12 µmol and the Activity (Rattus norvegicus [3]) was 11.28 nmol. It also gave a UI (Rattus norvegicus [4]) of 0.7, an Activity (Rattus norvegicus [5]) of 131.5 µmol and an Activity (Mus musculus [6]) of 61.5%. The Activity (Mus musculus [7]) was over 100%.

`Nc1ccc(O)c(-c2nc3ccccc3[nH]2)c1` was tested, and the “inhibition (INH)” value (Rattus norvegicus [1]) was 54.6%, the Activity (Rattus norvegicus [2]) was 18.78 µmol and the Activity (Rattus norvegicus [3]) was 5.47 nmol. It also gave a UI (Rattus norvegicus [4]) of 0.58, an Activity (Rattus norvegicus [5]) of 178.18 µmol and an Activity (Mus musculus [6]) of 61.5%. For the same compound, the Activity (Mus musculus [7]) was over 100%.

For `Nc1ccc(O)c(-c2nc3ccc([N+](=O)[O-])cc3[nH]2)c1`, the “inhibition (INH)” value (Rattus norvegicus [1]) was 42.9%, the Activity (Mus musculus [6]) was 23% and the Activity (Mus musculus [7]) was 41.2%.

`Cc1ccc2nc(-c3cc(N)ccc3O)[nH]c2c1` was tested, and the “inhibition (INH)” value (Rattus norvegicus [1]) was 52.4%, the Activity (Mus musculus [6]) was 42.3% and the Activity (Mus musculus [7]) was 58.8%.

With `COc1ccc2nc(-c3cc(N)ccc3O)[nH]c2c1` the “inhibition (INH)” value (Rattus norvegicus [1]) was 55.7%, the Activity (Mus musculus [6]) was 46.2% and the Activity (Mus musculus [7]) was 70.5%.

In the case of `Nc1ccc(O)c(-c2nc3ccc(C(=O)c4ccccc4)cc3[nH]2)c1`, the “inhibition (INH)” value (Rattus norvegicus [1]) is reported as 62.6%, the Activity (Rattus norvegicus [2]) is reported as 16.94 µmol and the Activity (Rattus norvegicus [3]) is reported as 8.95 nmol. For the same compound, the UI (Rattus norvegicus [4]) was 1.1, the Activity (Rattus norvegicus [5]) was 153.38 µmol and the Activity (Mus musculus [6]) was 69.2%. For the same compound, the Activity (Mus musculus [7]) was over 100%.

`CC(C)Cc1ccc(C(C)C(=O)Nc2nc3ccccc3[nH]2)cc1` (stereo not drawn) was tested, and the “inhibition (INH)” value (Rattus norvegicus [1]) was 53.8%, the Activity (Mus musculus [6]) was 38.4% and the Activity (Mus musculus [7]) was 76.4%.

In the case of `CC(C)Cc1ccc(C(C)C(=O)Nc2nc3ccc([N+](=O)[O-])cc3[nH]2)cc1` (stereo not drawn), the “inhibition (INH)” value (Rattus norvegicus [1]) is reported as 34.3%, the Activity (Mus musculus [6]) is reported as 15.3% and the Activity (Mus musculus [7]) is reported as 23.5%.

For `Cc1ccc2nc(NC(=O)C(C)c3ccc(CC(C)C)cc3)[nH]c2c1` (stereo not drawn), the “inhibition (INH)” value (Rattus norvegicus [1]) was 54.1%, the Activity (Mus musculus [6]) was 23.1% and the Activity (Mus musculus [7]) was 47.1%.

In the case of `COc1ccc2nc(NC(=O)C(C)c3ccc(CC(C)C)cc3)[nH]c2c1` (stereo not drawn), the “inhibition (INH)” value (Rattus norvegicus [1]) is reported as 55.3%, the Activity (Mus musculus [6]) is reported as 26.9% and the Activity (Mus musculus [7]) is reported as 52.9%.

For `CC(C)Cc1ccc(C(C)C(=O)Nc2nc3ccc(C(=O)c4ccccc4)cc3[nH]2)cc1` (stereo not drawn), the “inhibition (INH)” value (Rattus norvegicus [1]) was 60.1%, the Activity (Mus musculus [6]) was 42.3% and the Activity (Mus musculus [7]) was 64.7%.

For `Nc1ccc(O)c(C(=O)Nc2nc3ccccc3[nH]2)c1`, the “inhibition (INH)” value (Rattus norvegicus [1]) was 50%, the Activity (Mus musculus [6]) was -34.6% and the Activity (Mus musculus [7]) was -29.4%.

For `Nc1ccc(O)c(C(=O)Nc2nc3ccc([N+](=O)[O-])cc3[nH]2)c1`, the “inhibition (INH)” value (Rattus norvegicus [1]) was 36.9%, the Activity (Rattus norvegicus [2]) was 11.87 µmol and the Activity (Rattus norvegicus [3]) was 11.98 nmol. For the same compound, the UI (Rattus norvegicus [4]) was 0.4, the Activity (Rattus norvegicus [5]) was 127.32 µmol and the Activity (Mus musculus [6]) was -50%. It also gave an Activity (Mus musculus [7]) of -41.1%.

For `Cc1ccc2nc(NC(=O)c3cc(N)ccc3O)[nH]c2c1`, the “inhibition (INH)” value (Rattus norvegicus [1]) was 48.8%, the Activity (Mus musculus [6]) was -38.4% and the Activity (Mus musculus [7]) was -35.2%.

In the case of `COc1ccc2nc(NC(=O)c3cc(N)ccc3O)[nH]c2c1`, the “inhibition (INH)” value (Rattus norvegicus [1]) is reported as 50%, the Activity (Mus musculus [6]) is reported as -34.6% and the Activity (Mus musculus [7]) is reported as -29.4%.

With `Nc1ccc(O)c(C(=O)Nc2nc3ccc(C(=O)c4ccccc4)cc3[nH]2)c1` the “inhibition (INH)” value (Rattus norvegicus [1]) was 52.1%, the Activity (Mus musculus [6]) was -26.9% and the Activity (Mus musculus [7]) was -17.6%.

`CC(C)Cc1ccc(C(C)C(=O)O)cc1` (stereo not drawn) [IBUPROFEN] was tested, and the “inhibition (INH)” value (Rattus norvegicus [1]) was 53.8%.

`COc1ccc2c(c1)c(CC(=O)O)c(C)n2C(=O)c1ccc(Cl)cc1` [INDOMETHACIN] gave an Activity (Rattus norvegicus [2]) of 7.79 µmol, an Activity (Rattus norvegicus [3]) of 30.41 nmol and a UI (Rattus norvegicus [4]) of 3.17. It also gave an Activity (Rattus norvegicus [5]) of 85.2 µmol.

For `c1ccc([C@H]2CN3CCSC3=N2)cc1` [LEVAMISOLE], the Activity (Mus musculus [6]) was 65.3% and the Activity (Mus musculus [7]) was 88.2%.

In the case of `Nc1ccc(O)c(C(=O)O)c1` [MESALAMINE], the “inhibition (INH)” value (Rattus norvegicus [1]) is reported as 50%.
